# Hep lipid drop: hepatic lipid droplet formation modulation. AML12 mouse hepatocytes, oleate lipid droplets, BODIPY imaging. inhibition, % at 6.5 µM. actives 0.4% (n = 240,000). AID 1656;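 active = lipid droplet intensity inhibited by at least 50%, with more than 500 cells counted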
#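 Material – mouse AML12 hepatocyte cell line, fixed after treatment · Compound dosing – one dose, 6.5 µM compound · Times – compound with oleate, overnight · Measured by – Image-based BODIPY and DAPI two-channel analysis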
# DTT redox prof: compounds producing H2O2 with reducing agent – biochemical, NIH compound library profiling, artefact control for MLSCN library redox annotation, primary screen; DTT-dependent redox cycling H2O2, phenol red/HRP absorbance; 100% = 100 µM peroxide control, 0% = buffer; activation, % at 10 µM; actives 0.03% (n = 200,000);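 active = activation of at least 50% relative to the plate's high and low controls in the primary single-dose screen; inactive = activation below 50%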;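 note: compound incubated with DTT at 0.8 mM final as the reducing agent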
# Lmaj promast: Leishmania major promastigote growth inhibition | Leishmania major promastigotes, resazurin fluorescence viability | actives 9% (n = 200,000) | inhibition, % at 10 µM; in the data active = inhibition above about 50%;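 note: promastigotes grown with compound for 44 hours at 28 °C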
# T cruzi inh: blocks replication of Trypanosoma cruzi; T. cruzi beta-gal in NIH3T3, luminescence, 90 h; inhibition, % (concentration not given with the values); actives 1.4% (n = 300,000); AID 1885;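 active = mean inhibition across valid replicates above about 55%, limit read from the data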;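 note: signal also drops with host cell toxicity which is not excluded here; 0% = plate median of DMSO wells and 100% = zero luminescence signal; higher percent means less beta-gal luminescence so fewer parasites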
#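 Test system: β-gal T. cruzi (Tulahuen C4) inside NIH/3T3 cells / Quantity: 5,000 cells/well / Measured by: luminescence from GalScreen with 0.05% NP40, read after 60 min / Medium: DMEM plus 2% FBS / Measure: parasite load inhibition, % / Reagent: Tulahuen C4 trypomastigotes, 5000/well / Schedule: co-culture of at least 90 h after 3 h attachment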
# MPTP inh: inhibitors of mitochondrial permeability transition pore; actives 1.4% (n = 360,000); inhibition, % at 10 µM; isolated mouse mitochondria, Ca2+ swelling absorbance, 30 min; AID 602449;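 active = inhibition of 50% or more, scaled per plate between neutral and stimulator controls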;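 note: 0% = DMSO wells given calcium and 100% = 1 mM EGTA wells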
# Hep lipid conf: hepatic lipid droplet formation inhibition, confirmed. shares compounds with Hep lipid drop. AML12 mouse hepatocytes, BODIPY lipid droplet imaging; droplets induced with 100 µM oleic acid. inhibition, % at 5.2 µM. actives 65% (n = 870). AID 463183;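 active = inhibition of lipid droplet metric at least 50%, with more than 300 cells in each of four replicates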;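 note: plate controls were DMSO with oleic acid for no effect and 5 µM Triacsin-C for full effect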
# AML12 tox img: toxic to AML12 mouse hepatocytes in counter-screen; z-score at 5 µM; actives 3% (n = 870); DAPI nuclear morphology cytotoxicity imaging; active compounds read high; cells fed 100 µM oleate overnight; AID 463200; shares compounds with Hep lipid drop; in the data active = z-score above about 6.3;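 note: compound exposure lasted overnight at 37 °C before fixation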
# AML12 tox conf: confirmation of cytotoxicity in AML12 mouse hepatocytes; shares compounds with Hep lipid drop; AML12 mouse hepatocyte viability, ATP luminescence; cells loaded with 100 µM oleic acid; cytotoxicity, % at 50 µM; 530 tested, under 10 active;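 active = cytotoxicity above 50% in each of four replicates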;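 note: compound exposure lasted overnight at 37 °C before the ATP read; 0% = DMSO-treated cells and 100% = wells with no cells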
# Starred values were filed as active, the others as inactive; x = not tested or not shown. This is one part of a sample in which hits are shown more often than they occur.
SMILES,Hep lipid drop,DTT redox prof,Lmaj promast,T cruzi inh,MPTP inh,Hep lipid conf,AML12 tox img,AML12 tox conf
O=C(Nc1ccnn1C1CCN(C(=O)c2cccc(C(F)(F)F)c2)CC1)C1CC1,-5.6,x,x,-19.0,0.8,x,x,x
COc1ccc(OCC(=O)Nc2cc(S(=O)(=O)N3CCCC3)ccc2OCC(F)(F)F)cc1,x,x,x,x,0.0,x,x,x
CCOc1ccc(CCNC(=O)/C=C/c2ccco2)cc1OCC,81.2*,x,x,-8.6,1.0,104.9*,-0.0463,-8.9
COc1ccc(CCNC(=O)Cc2cccc(C(F)(F)F)c2)cc1OC,63.5*,x,x,-6.6,-3.9,83.8*,-1.32,12.2
COC(=O)c1cc(=O)n(Cc2cccs2)c(=NCc2cccs2)s1,x,4.0,2.8,-1.5,1.6,x,x,x
CCOC(=O)C1CCN(C(=O)CCC2CCCC2)CC1,-7.9,x,x,-4.3,-0.1,x,x,x
Cc1ccc(NC(=O)c2ccc(OC(=O)COc3ccc(Cl)cc3C)cc2)cc1,-1.2,0.6,-6.6,-31.2,-0.2,x,x,x
CCc1cccc(CC)c1N1C(=O)C2=C(SCCCS2)C1=O,x,x,x,x,0.2,x,x,x
COc1ccc(C[C@H]2CN3C(=NC[C@@H]3Cc3ccc(O)cc3)N2CCNC(=O)c2ccc(C)c(Br)c2)cc1,-19.3,-1.1,20.6,27.6,1.0,x,x,x
Cc1cc(C)cc(C(=O)NCCC(=O)NCc2cc(=O)n(C)c(=O)n2C)c1,5.6,x,x,-0.8,-1.0,x,x,x
Cc1ccc(-c2ccccc2[C@@H]2C[C@H]3CN(C)C(=O)[C@]34CCCN24)o1,-29.9,-0.9,2.1,4.7,-0.3,x,x,x
COc1ccc(CCNC(=O)CCc2cn(C)c3ccccc23)c(OC)c1OC,85.8*,x,x,-0.1,0.8,98.7*,0.836,x
COc1ccccc1N1CCN(C(=O)COc2ccc(S(=O)(=O)NC(C)(C)C)cc2)CC1,64.1*,-0.9,12.4,-1.1,x,85.3*,-0.116,x
c1cc2c3c(cccc3c1)C(N1CCN(C3=Nc4cccc5cccc3c45)CC1)=N2,x,4.0,45.2,x,x,x,x,x
COc1ccc(C[C@H]2CN3C(=NC[C@H]3Cc3ccccc3)N2CCNC(=O)c2ccc(C)c(Br)c2)cc1,54.2*,x,x,39.0,1.3,-2.7,-0.0185,x
CCOC(=O)c1cc(-c2ccc(F)cc2)n(CC(=O)NC(C)CC)c1C (stereo unspecified),69.6*,-0.5,3.5,-5.0,2.5,65.8*,-0.519,12.8
Cc1ccc(NC(=O)CSc2nnc(C)c(=O)n2N)c(C)c1,22.1,-0.2,-6.0,11.5,-1.5,x,x,x
C/C(=N\N=C(/N)c1nonc1N)c1ccc2c(c1)OCO2,66.0*,x,x,4.9,2.8,27.0,0.381,x
N/C(=N\c1nc2c(c(=O)[nH]1)CCCC2)Nc1ccc(Oc2ccccc2)cc1,61.1*,0.0,3.5,15.7,3.1,41.3,1.1,x
COc1ccc(CCNC(=O)c2cc3c(F)cccc3s2)cc1OC,76.9*,x,x,-1.5,0.7,73.6*,-0.2,2.5
CCOc1ccc(-c2nnc(SCC(=O)N3CCNC3=O)o2)cc1,x,x,x,x,-0.4,x,x,x
CC1(CCc2ccccc2)NC(=O)N(CC(=O)Nc2ccc(OC(F)F)cc2)C1=O (stereo unspecified),x,x,x,x,-0.6,x,x,x
COc1ccc(-c2c/c(=N\c3nc(-c4ccccc4)c(C)s3)c3ccccc3o2)cc1O,57.6*,1.7,10.4,-10.1,3.6,-19.8,22.8*,x
Cc1ccc(C(=O)NCCNC(=O)c2ccc(C)nc2)cc1,56.1*,x,x,13.0,-0.9,90.9*,-0.253,7.4
COc1ccc(Cn2c(C3CC3)nc3ccc(NC(=O)C4CC4)cc3c2=O)cc1,x,2.0,9.5,29.1,-9.1,x,x,x
SMILES,Hep lipid drop,DTT redox prof,Lmaj promast,T cruzi inh,MPTP inh,Hep lipid conf,AML12 tox img,AML12 tox conf
Cc1ccc(NC(=O)CN(C)S(=O)(=O)c2cccs2)c(Br)c1,63.3*,x,x,-3.1,1.8,20.1,-0.333,x
CCCCN1C(=O)c2ccc(C(=O)Nc3cccc(C)c3C)cc2C1=O,0.4,0.3,0.8,-5.7,-0.5,x,x,x
CCC(C)[C@H]1COCCS(=O)(=O)N1Cc1ccccc1 (stereo partly specified),-18.7,x,x,-11.9,-0.8,x,x,x
COc1cccc(/C=C/C(=O)NCCc2ccc(OC)c(OC)c2)c1,54.0*,0.7,-0.8,-6.4,0.1,49.4,0.058,x
CCCCCc1cc(=O)oc2c(C(CCN3CCCC(C)C3)c3ccc(N(C)C)cc3)c(OC)cc(OC)c12 (stereo unspecified),61.8*,x,x,37.6,3.8,10.7,0.222,x
CCC(C)(C)NC(=O)C(c1ccc(OC)cc1)N(Cc1cccs1)C(=O)CCC(=O)Nc1cc(C)on1 (stereo unspecified),77.7*,-1.7,97.4*,x,-2.0,102.3*,0.512,12.0
CCOC(=O)C1CCN(C(=O)C2(NC(=O)Nc3ccccc3C)CCCCC2)CC1,81.3*,x,x,-6.3,-0.2,98.0*,-0.276,4.9
FC(F)(F)COc1nc(N2CCOCC2)nc(N(c2ccccc2)c2ccccc2)n1,51.4*,-0.4,23.0,44.7,2.5,73.3*,0.908,-14.0
COC(=O)c1cc(Br)ccc1NC(=O)Nc1ccccc1,-1.4,0.0,20.1,-18.6,0.3,x,x,x
CN(C(=O)CSc1cc(C(=O)c2nccn2C)c2ccccc2n1)c1ccccc1,80.9*,x,x,5.3,0.4,-16.0,-0.0185,x
CN(Cc1cn(Cc2ccc(Cl)cc2)nn1)C1CN(Cc2cn(Cc3ccc(Cl)cc3)nn2)S(=O)(=O)C1 (stereo unspecified),x,x,x,x,0.5,x,x,x
O=C(CC12CC3CC(CC(C3)C1)C2)NCc1ccncc1,3.7,1.0,-0.5,0.0,0.8,x,x,x
Nc1ccc2nc(Cc3ccccc3)[nH]c2c1,54.1*,x,x,-1.3,2.1,-10.9,0.198,x
CC(C)(C)c1ccc(C(=O)NCc2ccc(Cl)cc2)cc1,x,-4.2,-0.2,23.8,0.8,x,x,x
Cc1ccn2c(CNCC3OCCc4ccccc43)c(C(=O)N3CCCCCC3)nc2c1 (stereo unspecified),-1.7,-0.8,8.6,35.7,0.7,x,x,x
COc1ccc(CC(=O)Nn2c(-c3ccccc3)nc3ccccc3c2=O)cc1,55.9*,-0.6,-2.1,6.7,-1.0,90.5*,-0.433,x
